# Calls of active or inactive are those of the source. The calls are words filed in the database; no cut-off is given here.
# Key:
# [1] = biological target: Cyclin-dependent kinase 1/cyclin B1 (Homo sapiens, UniProt P06493); experiment: Inhibition of CDK1/Cyclin B; type: protein-complex assay
# [2] = biological target: Cyclin-dependent kinase 2 (Homo sapiens, UniProt P24941); experiment: Inhibition of CDK2/Cyclin A
# [3] = Inhibition of CDK4/Cyclin D
# MCF7 [4] = experiment: Antitumor activity against human MCF7 cells assessed as cell growth at 10 uM after 48 hrs by sulforhodamine B assay; type: functional; conditions: MCF7, 48 h, read-out: Activity
# Outline: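 NCI primary screen, single concentration 10^-5 M against MCF7, NCI-H460 and SF-268. Cells in RPMI 1640 with 5% FBS and 2 mM L-glutamine, seeded at 5000–40,000 cells/well by cell type, preincubated 24 h at 37 °C. Compound added at time zero, then 48 h incubation (5% CO2, 100% humidity). Growth read by sulforhodamine B optical density, reported as growth percentage.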
# RPMI8266 = experiment: (§1) Cytotoxicity against human […] cells after 48 hrs by sulforhodamine B assay; type: functional
# Outline: (§2)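 NCI human tumor panel. Cells in RPMI 1640 with 5% FBS and 2 mM L-glutamine, 5000–40,000 cells/well by growth characteristics, 24 h preincubation at 37 °C. Compound added at time zero at five 10-fold dilutions, top concentration agent-dependent. Incubated 48 h (5% CO2, 100% humidity), then sulforhodamine B stain and plate-reader OD. GI50 and TGI are the concentrations giving 50% and total growth inhibition, in µM.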
# SR = experiment: Cytotoxicity against human SR cells after 48 hrs by sulforhodamine B assay; type: functional; outline: as §2
# HOP-62 = experiment: Cytotoxicity against human HOP62 cells after 48 hrs by sulforhodamine B assay; type: functional; outline: as §2
# HOP-92 = experiment: Cytotoxicity against human HOP92 cells after 48 hrs by sulforhodamine B assay; type: functional; conditions: for GI50: HOP-92, 48 h; outline: as §2
# NCI-H322M = experiment: Cytotoxicity against human NCI-H322M cells after 48 hrs by sulforhodamine B assay; type: functional; outline: as §2
# HCC 2998 = experiment: Cytotoxicity against human HCC2998 cells after 48 hrs by sulforhodamine B assay; type: functional; outline: as §2
# HCT-15 = experiment: Cytotoxicity against human HCT15 cells after 48 hrs by sulforhodamine B assay; type: functional; conditions: for GI50: HCT-15, 48 h; outline: as §2
# KM12 = experiment: Cytotoxicity against human KM12 cells after 48 hrs by sulforhodamine B assay; type: functional; conditions: for GI50: KM12, 48 h; outline: as §2
# SF-268 = experiment: Cytotoxicity against human SF268 cells after 48 hrs by sulforhodamine B assay; type: functional; outline: as §2
# SF-539 = experiment: Cytotoxicity against human SF539 cells after 48 hrs by sulforhodamine B assay; type: functional; outline: as §2
# SNB-75 = experiment: Cytotoxicity against human SNB75 cells after 48 hrs by sulforhodamine B assay; type: functional; outline: as §2
# LOX IMVI = experiment: Cytotoxicity against human LOXIMVI cells after 48 hrs by sulforhodamine B assay; type: functional; outline: as §2
# UACC-62 = experiment: Cytotoxicity against human UACC62 cells after 48 hrs by sulforhodamine B assay; type: functional; conditions: for GI50: UACC-62, 48 h; outline: as §2
# OVCAR-3 = experiment: Cytotoxicity against human OVCAR-3 cells after 48 hrs by sulforhodamine B assay; type: functional; outline: as §2
# A498 = experiment: Cytotoxicity against human A498 cells after 48 hrs by sulforhodamine B assay; type: functional; conditions: for GI50: A498, 48 h; outline: as §2
# ACHN = experiment: Cytotoxicity against human ACHN cells after 48 hrs by sulforhodamine B assay; type: functional; outline: as §2
# CAKI-1 = experiment: Cytotoxicity against human Caki1 cells after 48 hrs by sulforhodamine B assay; type: functional; conditions: for GI50: CAKI-1, 48 h; outline: as §2
# TK-10 = experiment: Cytotoxicity against human TK10 cells after 48 hrs by sulforhodamine B assay; type: functional; conditions: for GI50: TK-10, 48 h; outline: as §2
# MCF7 [5] = experiment: Cytotoxicity against human MCF7 cells after 48 hrs by sulforhodamine B assay; type: functional; conditions: for GI50: MCF7, 48 h; outline: as §2
# [6] = (§3) Cytotoxicity against human Hs 578T cells after 48 hrs by sulforhodamine B assay; type: functional; outline: as §2
# BT-549 = experiment: Cytotoxicity against human BT549 cells after 48 hrs by sulforhodamine B assay; type: functional; outline: as §2
# HCT-116 [7] = experiment: Antitumor activity against human HCT116 cells xenografted in nude mouse; type: functional, cell-based
# CCRF-CEM = experiment: Cytotoxicity against human CCRF-CEM cells after 48 hrs by sulforhodamine B assay; type: functional; outline: as §2
# NCI-H226 = experiment: Cytotoxicity against human NCI-H226 cells after 48 hrs by sulforhodamine B assay; type: functional; conditions: NCI-H226, 48 h; outline: as §2
# HCT-116 [8] = experiment: Cytotoxicity against human HCT116 cells after 48 hrs by sulforhodamine B assay; type: functional; outline: as §2
# OVCAR-4 = experiment: Cytotoxicity against human OVCAR4 cells after 48 hrs by sulforhodamine B assay; type: functional; outline: as §2
# Hs-578T = experiment: as §3; type: functional; outline: as §2
# [9] = as §1; type: functional; outline: as §2
# Chain of Cyclin-dependent kinase 1/cyclin B1 (P06493 whole entry): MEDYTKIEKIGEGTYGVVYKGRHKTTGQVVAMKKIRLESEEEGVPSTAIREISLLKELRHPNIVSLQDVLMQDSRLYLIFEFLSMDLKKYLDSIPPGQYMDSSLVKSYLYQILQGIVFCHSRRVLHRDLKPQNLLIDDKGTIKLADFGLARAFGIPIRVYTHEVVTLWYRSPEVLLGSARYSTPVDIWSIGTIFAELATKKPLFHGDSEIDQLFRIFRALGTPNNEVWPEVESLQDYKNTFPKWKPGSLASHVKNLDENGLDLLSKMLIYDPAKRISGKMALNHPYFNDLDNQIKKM
# Chain of Cyclin-dependent kinase 1/cyclin B1 (P14635 whole entry, further chain): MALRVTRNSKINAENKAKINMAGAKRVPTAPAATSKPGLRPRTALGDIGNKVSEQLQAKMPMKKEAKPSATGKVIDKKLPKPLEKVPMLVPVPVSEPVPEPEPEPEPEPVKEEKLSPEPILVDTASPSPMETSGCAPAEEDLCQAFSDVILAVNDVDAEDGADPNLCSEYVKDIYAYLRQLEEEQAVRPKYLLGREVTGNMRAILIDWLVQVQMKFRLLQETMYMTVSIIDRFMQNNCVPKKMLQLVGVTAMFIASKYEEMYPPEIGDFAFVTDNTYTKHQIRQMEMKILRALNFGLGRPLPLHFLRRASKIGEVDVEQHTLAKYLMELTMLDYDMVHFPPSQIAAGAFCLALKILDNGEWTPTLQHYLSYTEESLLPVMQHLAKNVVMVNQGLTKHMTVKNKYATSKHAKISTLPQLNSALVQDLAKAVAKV
structure (smiles),measurement,setting,value
S=c1[nH]c(=S)c2c(Cc3nn4c(Cc5ccccc5)nnc4s3)n[nH]c2[nH]1,IC50,[1],14 µM
same,IC50,[2],24 µM
same,IC50,[3],> 48 µM
NNc1nn2c(COc3ccc(Cl)cc3)nnc2s1,IC50,[1],28 µM
same,IC50,[2],15 µM
same,IC50,[3],> 120 µM
Nc1nc(O)c(Cc2nn3c(COc4ccc(Cl)cc4)nnc3s2)s1,IC50,[1],0.91 µM
same,IC50,[2],0.18 µM
same,IC50,[3],3 µM
same,growth at 10 µM,MCF7 [4],0%
same,pGI50,RPMI8266,inactive
same,GI50,SR,49 µM
same,pGI50,HOP-62,inactive
same,GI50,HOP-92,97.7 µM
same,GI50,NCI-H322M,11.2 µM
same,pGI50,HCC 2998,inactive
same,GI50,HCT-15,0.741 µM
same,GI50,KM12,7.41 µM
same,pGI50,SF-268,inactive
same,GI50,"SF-539; SF-539, 48 h",39.8 µM
same,pGI50,SNB-75,inactive
same,GI50,LOX IMVI,3.63 µM
same,GI50,UACC-62,31.6 µM
same,pGI50,OVCAR-3,inactive
same,GI50,A498,0.0537 µM
same,GI50,ACHN,35.5 µM
same,pGI50,CAKI-1,inactive
same,GI50,TK-10,45.7 µM
same,GI50,MCF7 [5],> 100 µM
same,GI50,[6],31.6 µM
same,pGI50,BT-549,inactive
same,Activity,HCT-116 [7],Active
CCSc1nn2c(Cc3ccccc3)nnc2s1,IC50,[1],> 120 µM
same,IC50,[2],24 µM
same,IC50,[3],> 48 µM
Cc1nnc2sc(Cc3n[nH]c4[nH]c(=S)[nH]c(=S)c34)nn12,IC50,[1],> 48 µM
same,IC50,[2],24 µM
same,IC50,[3],10 µM
Cc1nnc2sc(Cc3sc(N)nc3O)nn12,IC50,[1],12 µM
same,IC50,[2],0.25 µM
same,IC50,[3],12 µM
same,growth at 10 µM,MCF7 [4],130%
same,pGI50,CCRF-CEM,inactive
same,pGI50,SR,inactive
same,pGI50,HOP-62,inactive
same,pGI50,HOP-92,inactive
same,GI50,NCI-H226,77.6 µM
same,GI50,NCI-H322M,87.1 µM
same,pGI50,HCC 2998,inactive
same,GI50,"HCT-116 [8]; HCT-116, 48 h",83.2 µM
same,pGI50,HCT-15,inactive
same,GI50,KM12,97.7 µM
same,pGI50,SF-268,inactive
same,pGI50,SF-539,inactive
same,pGI50,SNB-75,inactive
same,pGI50,LOX IMVI,inactive
same,pGI50,UACC-62,inactive
same,pGI50,OVCAR-3,inactive
same,pGI50,OVCAR-4,inactive
same,pGI50,A498,inactive
same,pGI50,ACHN,inactive
same,GI50,CAKI-1,63.1 µM
same,pGI50,TK-10,inactive
same,pGI50,MCF7 [5],inactive
same,pGI50,Hs-578T,inactive
same,pGI50,BT-549,inactive
Nc1ccc(-c2nn3c(Cc4ccccc4)nnc3s2)cc1,IC50,[1],> 120 µM
same,IC50,[2],> 28 µM
same,IC50,[3],14 µM
CCSc1nn2c(COc3ccc(Cl)cc3)nnc2s1,IC50,[1],> 48 µM
same,IC50,[2],24 µM
same,IC50,[3],> 120 µM
Clc1ccc(OCc2nnc3sc(SCc4ccccc4)nn23)cc1,IC50,[1],> 120 µM
same,IC50,[2],> 28 µM
same,IC50,[3],37 µM
Clc1ccc(OCc2nnc3sc(SSc4nn5c(COc6ccc(Cl)cc6)nnc5s4)nn23)cc1,IC50,[1],11 µM
same,IC50,[2],0.82 µM
same,IC50,[3],8 µM
same,growth at 10 µM,MCF7 [4],147%
same,GI50,CCRF-CEM,75.9 µM
same,GI50,[9],44.7 µM
same,GI50,SR,14.1 µM
same,GI50,"HOP-62; HOP-62, 48 h",66.1 µM
same,GI50,HOP-92,18.2 µM
same,GI50,NCI-H226,87.1 µM
same,GI50,"HCC 2998; HCC 2998, 48 h",16.2 µM
same,pGI50,HCT-116 [8],inactive
same,GI50,HCT-15,87.1 µM
same,pGI50,KM12,inactive
same,pGI50,SF-268,inactive
same,pGI50,SF-539,inactive
same,pGI50,SNB-75,inactive
same,GI50,UACC-62,44.7 µM
same,GI50,"OVCAR-3; OVCAR-3, 48 h",35.5 µM
same,GI50,"OVCAR-4; OVCAR-4, 48 h",46.8 µM
same,GI50,A498,28.8 µM
same,pGI50,ACHN,inactive
same,GI50,CAKI-1,77.6 µM
same,GI50,TK-10,72.4 µM
same,GI50,MCF7 [5],44.7 µM
same,pGI50,Hs-578T,inactive
same,GI50,"BT-549; BT-549, 48 h",47.9 µM
same,Activity,HCT-116 [7],inactive
S=c1[nH]c(=S)c2c(Cc3nn4c(COc5ccc(Cl)cc5)nnc4s3)n[nH]c2[nH]1,IC50,[1],29 µM
same,IC50,[2],37 µM
same,IC50,[3],> 48 µM
c1ccc(CSc2nn3c(Cc4ccccc4)nnc3s2)cc1,IC50,[1],25 µM
same,IC50,[2],> 28 µM
same,IC50,[3],18 µM

# Reference: ChEMBL document CHEMBL1152892, “Synthesis and biological evaluation of 3,6-disubstituted [1,2,4]triazolo[3,4-b][1,3,4]thiadiazole derivatives as a novel class of potential anti-tumor agents” (Eur J Med Chem, 2009)
